{"data": "Measured values collected from several papers", "target": "Homeodomain-interacting protein kinase 2 (HIPK2, Homo sapiens, UniProt Q9H2X6)"}
{"Compound": "Cc1cc(-n2nc(Cc3cc(F)cc(C(F)(F)F)c3)nc2C)ccc1C(N)=O", "assay": "cell-free assay, competition with immobilised ligand", "setting": "1 µM", "remaining binding": "100%"}
{"Compound": "Cc1cnc(Nc2ccc(C(=O)N3CCC(N4CCCC4)CC3)cc2)nc1-c1cc2ccccc2s1", "assay": "binding, competition with immobilised ligand", "setting": "1 µM", "remaining binding": "0.5%"}
{"Compound": "CN(C)c1nccc(-c2cnc3ncccn23)n1", "assay": "binding", "setting": "1 µM", "remaining binding": "36%"}
{"Compound": "O=C(c1ccc(Nc2ncc(Cl)c(-c3ccc(Cl)s3)n2)cc1)N1CCC(N2CCCC2)CC1", "assay": "binding, competition with immobilised ligand", "setting": "1 µM", "remaining binding": "0.15%"}
{"Compound": "CCCOc1ccc([C@@H]2[C@@H](C(=O)O)[C@H](c3ccc4c(c3)OCO4)CN2CC(=O)Nc2c(CC)cccc2CC)cc1", "assay": "cell-free assay, competition with immobilised ligand", "setting": "1 µM", "remaining binding": "80%"}
{"Compound": "C=CC(=O)N1CCC(C(=O)NCC(=O)N2CCN(c3nc(-c4cnc(N)nc4C(F)F)nc(N4CCOCC4)n3)CC2)CC1", "assay": "binding, competition with immobilised ligand", "setting": "1 µM", "remaining binding": "83%"}
{"Compound": "N[C@H]1CCN(c2nccc(-c3cnn4ncccc34)n2)C1", "assay": "binding", "setting": "1 µM", "remaining binding": "98%"}
{"Compound": "C[C@H](NC(=O)c1cnc2n1[C@](C)(Cc1ccc(C#N)cc1)C(=O)N2c1cc(Cl)c(F)c(Cl)c1)C(=O)NC1(c2ccccn2)CC1", "assay": "cell-free assay, competition with immobilised ligand", "setting": "1 µM", "remaining binding": "100%"}
{"Compound": "CCN1CCN(Cc2ccc(C(=O)Nc3ccc(C)c(Oc4ccc5c(c4)CC(=O)N5)c3)cc2C(F)(F)F)CC1", "assay": "binding, competition with immobilised ligand", "setting": "1 µM", "remaining binding": "100%"}
{"Compound": "CN(C)c1nccc(-c2cnn3ncccc23)n1", "assay": "binding", "setting": "1 µM", "remaining binding": "49%"}
{"Compound": "CCC(=O)N[C@@H]1CC[C@H](C(=O)N(C)c2ccc(-c3nc4ccccc4o3)cc2)C1", "assay": "cell-free assay, competition with immobilised ligand", "setting": "1 µM", "remaining binding": "100%"}
{"Compound": "c1cncc(-c2cccc(Nc3nccc(NC4CCCCC4)n3)c2)c1", "assay": "binding, competition with immobilised ligand", "setting": "10 µM", "remaining binding": "53%"}
{"Compound": "C[C@@H]1CCN(c2nccc(-c3cnn4ncccc34)n2)C1", "assay": "binding", "setting": "1 µM", "remaining binding": "61%"}
{"Compound": "COc1cnc(Nc2cccc(S(N)(=O)=O)c2)nc1N1CCN(c2ccccc2)CC1", "assay": "binding, competition with immobilised ligand", "setting": "1 µM", "remaining binding": "100%"}
{"Compound": "COc1ccnn2ncc(-c3ccnc(N(C)C)n3)c12", "assay": "binding", "setting": "1 µM", "remaining binding": "71%"}
{"Compound": "O=C(NCc1ncc(C(F)(F)F)cc1Cl)c1ccc2c(c1)C1(CCS(=O)(=O)CC1)[C@@H](C1CC1)N2S(=O)(=O)c1ccc(F)cc1", "assay": "cell-free assay, competition with immobilised ligand", "setting": "1 µM", "remaining binding": "72%"}
{"Compound": "O=C(NCC1CCOCC1)c1n[nH]cc1NC(=O)c1c(F)cccc1F", "assay": "binding, competition with immobilised ligand", "setting": "1 µM", "remaining binding": "100%"}
{"Compound": "CC(=O)Nc1c(C(C)=O)c(=O)n(C)c2nc(-c3ccc(Cl)cc3Cl)c(-c3ccc(Cl)cc3)cc12", "assay": "cell-free assay, competition with immobilised ligand", "setting": "1 µM", "remaining binding": "100%"}
{"Compound": "CNC(=O)[C@@H]1CC[C@@H](n2c(-c3ccc4cnccc4c3)nc3ccc(C(=O)NCc4cccc(C(N)=O)c4)cc32)C1", "assay": "binding, competition with immobilised ligand", "setting": "1 µM", "remaining binding": "100%"}
{"Compound": "Cc1cnn2ncc(-c3ccnc(N(C)C)n3)c2c1", "assay": "binding", "setting": "1 µM", "remaining binding": "63%"}
{"Compound": "Cn1nc(C(F)(F)F)cc1-c1cnc(N2CCc3cc(S(=O)(=O)Nc4c(F)cc(Cl)cc4F)cc(N4CCCC4=O)c32)nc1", "assay": "cell-free assay, competition with immobilised ligand", "setting": "1 µM", "remaining binding": "74%"}
{"Compound": "O=C(c1ccc(Nc2ncc(Cl)c(-c3cc4ccccc4s3)n2)cc1)N1CCC(N2CCCC2)CC1", "assay": "binding, competition with immobilised ligand", "setting": "1 µM", "remaining binding": "0.2%"}
